Reference: ChEMBL document CHEMBL1944596, “7,8-dichloro-1-oxo-β-carbolines as a versatile scaffold for the development of potent and selective kinase inhibitors with unusual binding modes” (J Med Chem, 2012)
Activity calls are given as the source filed them. No cut-off for these calls is given here.

Key:
[1] = biological target: Protein kinase C alpha type (Homo sapiens, UniProt P17252); test: Inhibition of PKCalpha using ATP as substrate
[2] = biological target: Protein kinase C theta type (Homo sapiens, UniProt Q04759); test: Inhibition of PKCtheta using ATP as substrate
[3] = biological target: Proto-oncogene tyrosine-protein kinase receptor Ret (Homo sapiens, UniProt P07949); test: Inhibition of RET using ATP as substrate
Proto-oncogene tyrosine-protein kinase receptor Ret, sequence (P07949 whole entry): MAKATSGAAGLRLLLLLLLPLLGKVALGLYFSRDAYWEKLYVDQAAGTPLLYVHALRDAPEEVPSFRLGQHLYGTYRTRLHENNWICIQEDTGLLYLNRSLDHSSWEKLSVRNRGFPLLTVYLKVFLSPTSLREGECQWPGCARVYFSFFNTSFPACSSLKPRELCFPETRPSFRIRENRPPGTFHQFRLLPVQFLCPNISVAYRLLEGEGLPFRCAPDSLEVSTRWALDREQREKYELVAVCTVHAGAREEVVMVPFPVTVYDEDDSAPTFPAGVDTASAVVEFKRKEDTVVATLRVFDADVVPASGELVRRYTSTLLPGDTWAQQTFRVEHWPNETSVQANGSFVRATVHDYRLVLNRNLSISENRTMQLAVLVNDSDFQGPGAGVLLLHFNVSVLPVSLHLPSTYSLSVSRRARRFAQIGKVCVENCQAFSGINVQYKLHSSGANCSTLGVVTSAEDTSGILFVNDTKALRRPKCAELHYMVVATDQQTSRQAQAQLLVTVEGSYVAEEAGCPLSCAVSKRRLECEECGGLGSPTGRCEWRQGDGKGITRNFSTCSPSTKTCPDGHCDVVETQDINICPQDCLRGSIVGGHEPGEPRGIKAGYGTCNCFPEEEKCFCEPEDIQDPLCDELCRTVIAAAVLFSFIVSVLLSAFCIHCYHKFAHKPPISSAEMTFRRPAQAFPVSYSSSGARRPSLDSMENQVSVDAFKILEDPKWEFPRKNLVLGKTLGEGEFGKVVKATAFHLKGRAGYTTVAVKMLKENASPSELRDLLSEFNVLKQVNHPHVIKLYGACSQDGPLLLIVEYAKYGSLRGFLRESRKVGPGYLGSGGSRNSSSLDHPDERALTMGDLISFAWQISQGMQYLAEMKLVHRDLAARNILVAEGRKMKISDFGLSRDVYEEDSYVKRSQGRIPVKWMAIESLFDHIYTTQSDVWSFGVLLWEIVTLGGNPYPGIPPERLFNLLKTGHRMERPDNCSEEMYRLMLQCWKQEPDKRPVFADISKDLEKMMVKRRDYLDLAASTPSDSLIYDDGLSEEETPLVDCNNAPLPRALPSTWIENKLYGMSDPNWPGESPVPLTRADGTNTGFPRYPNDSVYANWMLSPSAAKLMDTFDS

[4] = biological target: Rho-associated protein kinase 2 (Homo sapiens, UniProt O75116); test: Inhibition of ROCK2 using ATP as substrate
[5] = Inhibition of S6K using ATP as substrate
[6] = Inhibition of PKA using ATP as substrate
[7] = biological target: Serine/threonine-protein kinase pim-2 (Homo sapiens, UniProt Q9P1W9); test: Inhibition of PIM2 using ATP as substrate
Serine/threonine-protein kinase pim-2, sequence (Q9P1W9 whole entry, canonical isoform): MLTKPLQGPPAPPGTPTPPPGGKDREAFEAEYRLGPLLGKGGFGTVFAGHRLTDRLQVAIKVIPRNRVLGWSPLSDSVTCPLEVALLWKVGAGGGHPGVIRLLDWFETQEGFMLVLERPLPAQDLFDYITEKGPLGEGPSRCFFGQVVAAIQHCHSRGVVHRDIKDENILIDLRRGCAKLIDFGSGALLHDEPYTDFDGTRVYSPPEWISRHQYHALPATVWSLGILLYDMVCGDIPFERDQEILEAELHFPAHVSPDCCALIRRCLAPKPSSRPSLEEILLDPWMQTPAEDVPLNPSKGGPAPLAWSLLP

[8] = biological target: Phosphatidylinositol 4,5-bisphosphate 3-kinase catalytic subunit gamma isoform (Homo sapiens, UniProt P48736); test: Inhibition of PI3Kgamma using ATP as substrate
[9] = Growth inhibition of human RS4:11 cells after 48 hrs by WST-1 assay; assay type: functional, cell-based; details: RS4-11, 48 h
How it was run: (§1)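 Compound (0–10 μM) added to the culture medium and incubated 48 h. Proliferation and viability read by WST-1 reagent. Survival expressed as percentage of control cultures and IC50 derived by curve fitting.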

[10] = Growth inhibition of human SEM cells after 48 hrs by WST-1 assay; assay type: functional, cell-based; how it was run: as §1
K562 = test: Growth inhibition of human K562 cells after 48 hrs by WST-1 assay; assay type: functional, cell-based; details: K562, 48 h; how it was run: as §1
[11] = biological target: Vascular endothelial growth factor receptor 2 (Homo sapiens, UniProt P35968); test: Inhibition of KDR using ATP as substrate
Vascular endothelial growth factor receptor 2, sequence (P35968 whole entry): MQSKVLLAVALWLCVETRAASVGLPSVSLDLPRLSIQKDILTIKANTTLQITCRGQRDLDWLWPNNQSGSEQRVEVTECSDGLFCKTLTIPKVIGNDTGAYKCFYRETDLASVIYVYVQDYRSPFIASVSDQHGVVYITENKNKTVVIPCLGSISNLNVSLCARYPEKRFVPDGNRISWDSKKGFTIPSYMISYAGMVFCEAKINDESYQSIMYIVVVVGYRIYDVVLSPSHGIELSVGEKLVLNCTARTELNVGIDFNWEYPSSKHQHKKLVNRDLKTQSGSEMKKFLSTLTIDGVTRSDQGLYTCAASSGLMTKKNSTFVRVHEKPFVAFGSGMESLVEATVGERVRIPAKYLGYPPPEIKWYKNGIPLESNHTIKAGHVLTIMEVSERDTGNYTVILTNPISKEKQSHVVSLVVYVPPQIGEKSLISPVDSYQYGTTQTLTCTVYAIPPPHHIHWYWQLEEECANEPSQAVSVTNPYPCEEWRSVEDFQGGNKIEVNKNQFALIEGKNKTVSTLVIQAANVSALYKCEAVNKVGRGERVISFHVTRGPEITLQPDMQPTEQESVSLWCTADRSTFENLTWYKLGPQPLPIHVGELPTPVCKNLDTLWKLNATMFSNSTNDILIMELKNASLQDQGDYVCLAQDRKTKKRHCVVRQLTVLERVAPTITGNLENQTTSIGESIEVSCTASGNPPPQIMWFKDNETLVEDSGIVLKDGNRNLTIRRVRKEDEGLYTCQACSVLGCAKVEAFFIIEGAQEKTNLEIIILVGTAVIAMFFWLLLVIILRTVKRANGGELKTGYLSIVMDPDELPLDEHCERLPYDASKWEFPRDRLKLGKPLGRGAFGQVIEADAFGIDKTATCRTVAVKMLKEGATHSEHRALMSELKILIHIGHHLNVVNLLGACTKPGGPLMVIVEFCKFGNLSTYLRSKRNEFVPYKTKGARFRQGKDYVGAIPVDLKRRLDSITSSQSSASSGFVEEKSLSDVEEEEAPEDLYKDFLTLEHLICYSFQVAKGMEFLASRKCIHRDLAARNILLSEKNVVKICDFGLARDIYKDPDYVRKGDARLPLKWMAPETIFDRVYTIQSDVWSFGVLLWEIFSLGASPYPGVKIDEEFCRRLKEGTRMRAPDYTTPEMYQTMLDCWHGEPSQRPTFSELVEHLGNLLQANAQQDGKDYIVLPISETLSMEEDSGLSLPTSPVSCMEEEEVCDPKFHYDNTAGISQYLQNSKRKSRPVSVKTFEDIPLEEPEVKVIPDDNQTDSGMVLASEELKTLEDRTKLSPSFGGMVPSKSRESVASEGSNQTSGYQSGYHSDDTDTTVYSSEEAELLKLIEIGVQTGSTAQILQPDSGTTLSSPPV

[12] = biological target: MAP kinase-activated protein kinase 5 (Homo sapiens, UniProt Q8IW41); test: Inhibition of MK5 using ATP as substrate
[13] = biological target: Phosphatidylinositol 4,5-bisphosphate 3-kinase catalytic subunit alpha isoform (Homo sapiens, UniProt P42336); test: Inhibition of PI3Kalpha using ATP as substrate
Phosphatidylinositol 4,5-bisphosphate 3-kinase catalytic subunit alpha isoform, sequence (P42336 whole entry, canonical isoform): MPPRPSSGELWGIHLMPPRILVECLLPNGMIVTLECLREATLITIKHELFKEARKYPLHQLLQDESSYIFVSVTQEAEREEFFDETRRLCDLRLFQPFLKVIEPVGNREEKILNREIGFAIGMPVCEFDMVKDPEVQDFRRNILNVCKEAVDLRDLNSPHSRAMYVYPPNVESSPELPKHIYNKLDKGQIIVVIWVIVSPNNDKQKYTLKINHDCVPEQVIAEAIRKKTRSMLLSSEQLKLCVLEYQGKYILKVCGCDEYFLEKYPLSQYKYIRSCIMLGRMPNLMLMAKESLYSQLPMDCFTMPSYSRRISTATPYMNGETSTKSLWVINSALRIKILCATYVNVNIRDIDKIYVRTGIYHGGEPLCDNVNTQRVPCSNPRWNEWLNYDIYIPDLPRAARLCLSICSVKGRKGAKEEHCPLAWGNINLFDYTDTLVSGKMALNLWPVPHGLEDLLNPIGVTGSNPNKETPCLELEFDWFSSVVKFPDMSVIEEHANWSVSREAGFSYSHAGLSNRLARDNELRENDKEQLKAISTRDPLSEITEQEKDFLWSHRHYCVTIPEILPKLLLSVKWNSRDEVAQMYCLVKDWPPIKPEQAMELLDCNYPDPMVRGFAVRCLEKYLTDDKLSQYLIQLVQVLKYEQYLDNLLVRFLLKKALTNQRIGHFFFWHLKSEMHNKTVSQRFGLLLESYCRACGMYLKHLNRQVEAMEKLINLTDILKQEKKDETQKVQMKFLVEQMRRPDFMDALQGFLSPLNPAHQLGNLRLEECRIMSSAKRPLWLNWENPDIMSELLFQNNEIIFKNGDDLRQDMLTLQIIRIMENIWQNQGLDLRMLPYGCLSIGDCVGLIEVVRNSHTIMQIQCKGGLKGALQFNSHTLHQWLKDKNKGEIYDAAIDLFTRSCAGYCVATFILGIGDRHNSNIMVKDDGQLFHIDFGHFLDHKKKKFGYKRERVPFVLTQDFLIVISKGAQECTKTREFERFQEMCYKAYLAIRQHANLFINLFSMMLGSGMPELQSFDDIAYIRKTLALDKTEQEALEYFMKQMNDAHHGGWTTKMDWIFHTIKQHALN

[14] = biological target: Phosphatidylinositol 4,5-bisphosphate 3-kinase catalytic subunit beta isoform (Homo sapiens, UniProt P42338); test: Inhibition of PI3Kbeta using ATP as substrate
Phosphatidylinositol 4,5-bisphosphate 3-kinase catalytic subunit beta isoform, sequence (P42338 whole entry, canonical isoform): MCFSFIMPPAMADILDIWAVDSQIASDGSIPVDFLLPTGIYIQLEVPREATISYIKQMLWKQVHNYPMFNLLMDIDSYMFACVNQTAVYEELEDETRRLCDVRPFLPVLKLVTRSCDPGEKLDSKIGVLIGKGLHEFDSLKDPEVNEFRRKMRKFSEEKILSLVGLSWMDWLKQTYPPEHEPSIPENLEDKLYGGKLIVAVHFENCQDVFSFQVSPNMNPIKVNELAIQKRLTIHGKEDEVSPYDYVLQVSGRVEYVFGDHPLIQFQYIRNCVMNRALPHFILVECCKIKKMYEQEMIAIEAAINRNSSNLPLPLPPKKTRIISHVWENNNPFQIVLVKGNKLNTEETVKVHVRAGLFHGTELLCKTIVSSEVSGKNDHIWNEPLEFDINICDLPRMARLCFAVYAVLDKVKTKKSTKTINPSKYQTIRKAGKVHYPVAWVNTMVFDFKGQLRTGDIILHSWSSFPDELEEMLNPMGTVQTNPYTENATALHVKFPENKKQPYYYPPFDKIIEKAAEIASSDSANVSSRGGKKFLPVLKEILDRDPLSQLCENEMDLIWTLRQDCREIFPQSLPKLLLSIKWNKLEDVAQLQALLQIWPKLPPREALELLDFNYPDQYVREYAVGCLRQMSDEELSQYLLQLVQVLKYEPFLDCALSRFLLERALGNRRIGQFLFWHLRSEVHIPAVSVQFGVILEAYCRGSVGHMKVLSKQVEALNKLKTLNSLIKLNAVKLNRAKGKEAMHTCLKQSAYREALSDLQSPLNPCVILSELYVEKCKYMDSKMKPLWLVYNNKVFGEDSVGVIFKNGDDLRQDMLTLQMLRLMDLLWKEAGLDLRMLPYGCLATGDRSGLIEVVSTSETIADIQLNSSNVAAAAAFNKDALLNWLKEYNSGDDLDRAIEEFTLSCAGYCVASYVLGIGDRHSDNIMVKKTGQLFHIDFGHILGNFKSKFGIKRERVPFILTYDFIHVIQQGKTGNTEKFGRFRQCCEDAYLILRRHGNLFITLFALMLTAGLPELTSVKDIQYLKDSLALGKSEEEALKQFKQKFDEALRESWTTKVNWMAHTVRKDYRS

[15] = biological target: Serine/threonine-protein kinase pim-1 (Homo sapiens, UniProt P11309); test: Inhibition of PIM1 using ATP as substrate
[16] = biological target: Serine/threonine-protein kinase pim-3 (Homo sapiens, UniProt Q86V86); test: Inhibition of PIM3 using ATP as substrate
[17] = biological target: Mast/stem cell growth factor receptor Kit (Homo sapiens) (UniProt P10721); test: Inhibition of cKIT using ATP as substrate

## Cn1c2c(c3ccc(Cl)c(Cl)c31)C(C#N)C1(CCNCC1)NC2=O (racemic)
[1]
  IC50: 2200 nM
[2]
  IC50: 1400 nM
[3]
  IC50: 7700 nM
[4]
  IC50: 220 nM
[5]
  IC50: 230 nM
[6]
  IC50: 77 nM
[7]
  IC50: 240 nM
[8]
  IC50: 3100 nM
[9]
  IC50: 3570 nM
[10]
  IC50: 4680 nM
K562
  IC50: 6490 nM
[11]
  IC50: 7200 nM
[12]
  IC50: 1700 nM
[13]
  IC50: > 9100 nM
[14]
  IC50: 8600 nM
[15]
  IC50: 60 nM
[16]
  IC50: 90 nM

## CN1CCC2(CC1)NC(=O)c1c(c3ccc(Cl)c(Cl)c3n1C)C2C#N (racemic)
[17]
  inhibition: inactive
